Assay results as given in ChEMBL document CHEMBL1123033, “Synthesis and antiherpes simplex virus activity of 9-[(1,3-dihydroxy-2-propylthio)methyl]guanine” (1985).
Active and inactive are the calls of the source. The rule behind the calls is not given here.

Tests used:
Human alphaherpesvirus 1 = assay: In vitro antiviral and anticellular activity was evaluated against herpes simplex virus HSV-1 (F strain) in vero cells tissue culture; assay type: functional; conditions: Human alphaherpesvirus 1, Vero; read-out: ID50 (the source's name)
Method in brief: (§1)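 Plaque reduction assay in Vero cells infected with HSV; cells exposed to the nucleoside analogue. ID50 is the dose giving a 50% drop in plaque count relative to untreated controls.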

Mus musculus [1] = assay: Effect of subcutaneous dose at 30 mg/kg on HSV-2 induced mortality in mice; assay type: functional
Method in brief: (§2)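 Female Swiss-Webster mice (~20 g) infected intraperitoneally with 5 × 10^4 PFU HSV-2 strain G (~10 LD50), then dosed subcutaneously once daily (24-h intervals) for 4 days starting 24 h post-infection, with a saline group run alongside. Read-out is survivors/total (15–16 mice per group) with percent survivors; probability by Fisher exact test.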

Mus musculus [2] = assay: Effect of subcutaneous dose at 10 mg/kg on HSV-2 induced mortality in mice; 1/16; assay type: functional; method in brief: as §2
Vero = assay: In vitro antiviral and anticellular activity was evaluated against vero cells in tissue culture; assay type: functional; conditions: Chlorocebus sabaeus, read-out: ID50 (the source's name)
Method in brief: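 Anticellular activity measured by cell proliferation assay in uninfected Vero cells.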

Mus musculus [3] = assay: Effect of subcutaneous dose at 100 mg/kg on HSV-2 induced mortality in mice; 8/15; assay type: functional; method in brief: as §2
Mus musculus [4] = assay: (§3) Mean survival time of HSV-2 induced mortality in mice was determined when the 10 mg/Kg of compound was administered subcutaneously; assay type: functional, organism-based
Method in brief: (§4)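 Mice (female Swiss-Webster, ~20 g) challenged intraperitoneally with 5 × 10^4 PFU HSV-2 strain G (~10 LD50); subcutaneous dosing once daily for 4 days, first dose 24 h after infection, with a saline group run alongside. Mean survival time in days ± standard deviation; probability by Mann-Whitney u-test.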

Mus musculus [5] = assay: Mean survival time of HSV-2 induced mortality in mice was determined when the 30 mg/Kg of compound was administered subcutaneously; NS means not significant; assay type: functional, organism-based; method in brief: as §4
Mus musculus [6] = assay: Effect of subcutaneous dose at 10 mg/kg on HSV-2 induced mortality in mice; assay type: functional; method in brief: as §2
Human betaherpesvirus 5 = assay: In vitro antiviral and anticellular activity was evaluated against human cytomegalovirus (HCMV AD 169) in […].; assay type: functional; conditions: read-out: ID50 (the source's name)
Method in brief: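 Plaque reduction assay in MRC-5 cells infected with HCMV and treated with the nucleoside analogue. ID50 is the dose cutting plaque numbers by 50% versus untreated controls.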

Mus musculus [7] = assay: Effect of subcutaneous dose at 30 mg/kg on HSV-2 induced mortality in mice; 2/16; assay type: functional; method in brief: as §2
Human alphaherpesvirus 2 [8] = assay: In vitro antiviral and anticellular activity was evaluated against herpes simplex virus HSV-2 (G strain) in vero (HSV-2 G ) cells.; assay type: functional; conditions: Human alphaherpesvirus 2, Vero; read-out: ID50 (the source's name); method in brief: as §1
Human alphaherpesvirus 2 [9] = assay: In vitro antiviral and anticellular activity was evaluated against herpes simplex virus HSV-2 (G strain) in vero cells.; assay type: functional; conditions: Human alphaherpesvirus 2, Vero; read-out: ID50 (the source's name); method in brief: as §1
Mus musculus [10] = assay: Effect of subcutaneous dose at 3 mg/kg on HSV-2 induced mortality in mice; assay type: functional; method in brief: as §2
Mus musculus [11] = assay: Mean survival time of HSV-2 induced mortality in mice was determined when the 3 mg/Kg of compound was administered subcutaneously; NS means not significant; assay type: functional, organism-based; method in brief: as §4
Mus musculus [12] = assay: Effect of subcutaneous dose at 3 mg/kg on HSV-2 induced mortality in mice; 4/16; assay type: functional; method in brief: as §2
Mus musculus [13] = assay: as §3; assay type: functional; method in brief: as §4
Mus musculus [14] = assay: Effect of subcutaneous dose at 30 mg/kg on HSV-2 induced mortality in mice(value in parentheses denotes probability; assay type: functional; method in brief: as §2
Mus musculus [15] = assay: Effect of subcutaneous dose at 30 mg/kg on HSV-2 induced mortality in mice; 12/16; assay type: functional; method in brief: as §2
Mus musculus [16] = assay: Effect of subcutaneous dose at 10 mg/kg on HSV-2 induced mortality in mice; 7/16; assay type: functional; method in brief: as §2

| SMILES | IC50 (Human alphaherpesvirus 1) [µM] | IC50 (Vero) [µM] | Mean survival time (Mus musculus [6]) [days] | IC50 (Human betaherpesvirus 5) [µM] | IC50 (Human alphaherpesvirus 2 [9]) [µM] | also measured |
| --- | --- | --- | --- | --- | --- | --- |
| Nc1nc(O)c2ncn(C[S+]([O-])C(CO)CO)c2n1 (centres undefined) | 25 | – | – | – | – | – |
| Nc1nc(O)c2ncn(CSC(CO)CO)c2n1 | 0.9 | 900 | 9.7 | 80 | – | Mean survival time (Mus musculus [1]): 9.4 days; Survivors (Mus musculus [2]): 1; Survivors (Mus musculus [3]): 8; Mean survival time (Mus musculus [4]): inactive; Mean survival time (Mus musculus [5]): inactive; Survivors (Mus musculus [7]): 2; IC50 (Human alphaherpesvirus 2 [8]): 8 µM |
| Nc1nc(O)c2ncn(CS(=O)(=O)C(CO)CO)c2n1 | 40 | – | – | – | – | – |
| Nc1nc2c(ncn2COCCO)c(=O)[nH]1 [ACYCLOVIR] | 0.4 | 1100 | – | 100 | 1.5 | – |
| Nc1nc2c(ncn2COC(CO)CO)c(=O)[nH]1 [GANCICLOVIR] | 0.3 | 500 | 12.4 | 6 | 1.3 | Mean survival time (Mus musculus [10]): 11.2 days; Mean survival time (Mus musculus [11]): inactive; Survivors (Mus musculus [12]): 4; Mean survival time (Mus musculus [13]): <0.001; Mean survival time (Mus musculus [14]): 13.8 days; Survivors (Mus musculus [15]): 12; Survivors (Mus musculus [16]): 7 |
